The source made the active and inactive calls. No cut-off for these calls is given here.
Tests used:
[1] = biological target: Apoptosis regulator Bcl-2 (Homo sapiens, UniProt P10415); test: Inhibition of human Bcl-2 protein by ELISA
Summary of the method: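 ELISA competitive binding to Bcl-2 using a biotinylated Bim peptide as competitor; IC50 values.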

MDA-MB-231 [2] = test: Growth inhibition of human MDA-MB-231 2LMP cells after 4 days by WST-8 based assay; type: functional, cell-based; details: MDA-MB-231, 96 h
Summary of the method: (§1)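 Cells grown with compound for 4 days, then cell growth read by WST-based assay; IC50 values. Both lines express high levels of Bcl-2, Bcl-xL and Mcl-1.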

PC-3 [3] = test: Growth inhibition of human PC3 cells after 4 days by WST-8 based assay; type: functional, cell-based; details: PC-3, 96 h; summary of the method: as §1
[4] = biological target: Induced myeloid leukemia cell differentiation protein Mcl-1 (Homo sapiens, UniProt Q07820); test: Inhibition of human Mcl-1 protein by fluorescence polarization assay
Summary of the method: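 Mcl-1 binding by fluorescence-polarization competition assay; Ki values.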

MDA-MB-231 [5] = test: Induction of apoptosis in human MDA-MB-231 2LMP cells assessed as cell viability by trypan blue exclusion assay; type: functional, cell-based; details: TDE = time-dependent effect
MDA-MB-231 [6] = test: Induction of apoptosis in human MDA-MB-231 2LMP cells assessed as cell viability at 1 uM after 4 days by trypan blue exclusion assay; type: functional; details: MDA-MB-231, 96 h, read-out: Activity
Summary of the method: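 Cell death scored by trypan blue exclusion after 4 days of exposure at 0.3, 1 and 3 µM; percentage of dead cells reported with ± error.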

PC-3 [7] = test: Induction of apoptosis in human PC3 cells by annexin-5/propidium iodide assay; type: functional, cell-based
Summary of the method: (§2)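 Four-day exposure, then apoptosis measured by annexin-V/propidium iodide staining and flow cytometry.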

PC-3 [8] = test: Induction of apoptosis in human PC3 cells assessed as cell viability by trypan blue exclusion assay; type: functional, cell-based; details: TDE = time-dependent effect
MDA-MB-231 [9] = test: Induction of apoptosis in human MDA-MB-231 2LMP cells by annexin-5/propidium iodide assay; type: functional, cell-based; summary of the method: as §2
PC-3 [10] = test: Induction of apoptosis in human PC3 cells assessed as Cell viability after 4 days by trypan blue exclusion assay; type: functional, cell-based

Chain of Induced myeloid leukemia cell differentiation protein Mcl-1 (Q07820 whole entry): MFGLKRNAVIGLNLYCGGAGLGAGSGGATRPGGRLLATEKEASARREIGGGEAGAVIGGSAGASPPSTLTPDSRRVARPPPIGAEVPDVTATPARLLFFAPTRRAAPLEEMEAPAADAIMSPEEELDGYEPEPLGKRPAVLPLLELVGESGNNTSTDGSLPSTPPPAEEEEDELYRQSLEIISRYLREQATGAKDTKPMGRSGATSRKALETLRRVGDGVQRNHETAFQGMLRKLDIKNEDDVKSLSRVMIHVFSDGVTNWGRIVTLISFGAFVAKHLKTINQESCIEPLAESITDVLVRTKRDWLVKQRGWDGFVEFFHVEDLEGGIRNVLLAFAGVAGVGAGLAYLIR
Chain of Apoptosis regulator Bcl-2 (P10415 whole entry): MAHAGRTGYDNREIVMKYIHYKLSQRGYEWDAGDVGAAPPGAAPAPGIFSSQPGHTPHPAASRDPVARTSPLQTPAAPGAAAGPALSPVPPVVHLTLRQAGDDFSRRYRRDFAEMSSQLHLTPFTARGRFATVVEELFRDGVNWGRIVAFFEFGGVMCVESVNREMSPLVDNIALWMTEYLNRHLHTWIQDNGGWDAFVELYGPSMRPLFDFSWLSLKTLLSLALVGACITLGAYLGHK

Compound	IC50 [1] [nM]	IC50 (MDA-MB-231 [2]) [nM]	IC50 (PC-3 [3]) [nM]	IC50 [4] [nM]	Ki [4] [nM]	Activity (MDA-MB-231 [5])	viability at 1 µM (MDA-MB-231 [6]) [%]	Activity (PC-3 [7])	Activity (PC-3 [8])	Activity (MDA-MB-231 [9])	Activity (PC-3 [10])
O=C(c1ccc(Oc2ccccc2)cc1)c1cc(C(=O)c2cccc3ccccc23)c(O)c(O)c1O	290	290	550	1200	150						
CC(C)c1cc(C(=O)c2ccccc2)c(O)c(O)c1O	41600	30700	39300	36500	4600						
O=C(c1ccc(Oc2ccccc2)cc1)c1cc(C(=O)c2nc3ccccc3s2)c(O)c(O)c1O	170	120	260	310	37	tde	58	Active	tde	Active	Dose-dependent effect
Cc1cc2c(C(C)C)c(O)c(O)c(C=O)c2c(O)c1-c1c(C)cc2c(C(C)C)c(O)c(O)c(C=O)c2c1O [GOSSYPOL]		3700	2500								

Further lines, with some results ahead:

IC50 [1] [nM]	IC50 (MDA-MB-231 [2]) [nM]	IC50 (PC-3 [3]) [nM]	IC50 [4] [nM]	Ki [4] [nM]	Compound	Activity (MDA-MB-231 [5])	viability at 1 µM (MDA-MB-231 [6]) [%]	Activity (PC-3 [7])	Activity (PC-3 [8])	Activity (MDA-MB-231 [9])	Activity (PC-3 [10])
2600	4500	5700	2670	340	CC(C)C(=O)c1cc(C(=O)c2ccc(Oc3ccccc3)cc2)c(O)c(O)c1O						
3400	12900	12400	3060	380	CC(C)c1cc(C(=O)c2ccc(Oc3ccccc3)cc2)c(O)c(O)c1O						

Reference: ChEMBL document CHEMBL1141593, “Acylpyrogallols as inhibitors of antiapoptotic Bcl-2 proteins” (J Med Chem, 2008)
